ChEMBL document CHEMBL1221168, “Activity-based probes that target diverse cysteine protease families” (Nat Chem Biol, 2005)
The source made the active and inactive calls. No cut-off for these calls is given here.

Key:
[1] = target: T1, Cathepsin J (Rattus norvegicus) (UniProt Q63088); assay: Binding affinity to cathepsin J in crude rat liver homogenates using [125I]DCG-04 based competition protein labeling up to 50 uM by SDS-PAGE method; assay type: tissue-based
T1 sequence (whole entry): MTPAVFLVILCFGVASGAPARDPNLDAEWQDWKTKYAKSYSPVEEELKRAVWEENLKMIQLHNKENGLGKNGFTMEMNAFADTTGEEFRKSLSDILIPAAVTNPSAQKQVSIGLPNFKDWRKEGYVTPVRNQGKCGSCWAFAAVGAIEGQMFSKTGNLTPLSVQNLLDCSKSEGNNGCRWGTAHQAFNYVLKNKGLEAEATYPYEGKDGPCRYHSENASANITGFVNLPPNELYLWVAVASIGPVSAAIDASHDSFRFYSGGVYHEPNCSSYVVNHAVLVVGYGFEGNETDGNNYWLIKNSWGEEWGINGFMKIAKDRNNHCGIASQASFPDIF
Method in brief: (§1)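 Rat liver lysate (50 µg protein in 50 mM sodium acetate, 2 mM DTT, 5 mM MgCl2, pH 5.5) was preincubated with compound from 50 mM DMSO stocks for 30 min at room temperature. [125I]DCG-04 (10^6 c.p.m.) was then added for 45 min at room temperature. Bands were resolved by SDS-PAGE, imaged and quantified, and IC50 was taken from the linear portion of the signal versus inhibitor concentration plot.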

[2] = target: T2, Pro-cathepsin H (Rattus norvegicus) (UniProt P00786); assay: Binding affinity to cathepsin H in crude rat liver homogenates using [125I]DCG-04 based competition protein labeling up to 50 uM by SDS-PAGE method; assay type: tissue-based; method in brief: as §1
T2 sequence (whole entry): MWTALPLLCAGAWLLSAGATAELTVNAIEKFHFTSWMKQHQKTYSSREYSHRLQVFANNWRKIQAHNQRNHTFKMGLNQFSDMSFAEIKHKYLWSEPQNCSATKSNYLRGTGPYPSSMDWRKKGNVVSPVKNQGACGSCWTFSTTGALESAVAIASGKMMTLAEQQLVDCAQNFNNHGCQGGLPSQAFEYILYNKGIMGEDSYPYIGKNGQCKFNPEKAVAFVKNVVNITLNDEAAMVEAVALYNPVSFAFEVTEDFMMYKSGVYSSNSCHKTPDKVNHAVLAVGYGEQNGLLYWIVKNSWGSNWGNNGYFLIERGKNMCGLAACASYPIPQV

[3] = target: T3, Dipeptidyl peptidase 1 (Rattus norvegicus) (UniProt P80067); assay: Binding affinity to cathepsin C in crude rat liver homogenates using [125I]DCG-04 based competition protein labeling up to 50 uM by SDS-PAGE method; assay type: tissue-based; method in brief: as §1
T3 sequence (whole entry): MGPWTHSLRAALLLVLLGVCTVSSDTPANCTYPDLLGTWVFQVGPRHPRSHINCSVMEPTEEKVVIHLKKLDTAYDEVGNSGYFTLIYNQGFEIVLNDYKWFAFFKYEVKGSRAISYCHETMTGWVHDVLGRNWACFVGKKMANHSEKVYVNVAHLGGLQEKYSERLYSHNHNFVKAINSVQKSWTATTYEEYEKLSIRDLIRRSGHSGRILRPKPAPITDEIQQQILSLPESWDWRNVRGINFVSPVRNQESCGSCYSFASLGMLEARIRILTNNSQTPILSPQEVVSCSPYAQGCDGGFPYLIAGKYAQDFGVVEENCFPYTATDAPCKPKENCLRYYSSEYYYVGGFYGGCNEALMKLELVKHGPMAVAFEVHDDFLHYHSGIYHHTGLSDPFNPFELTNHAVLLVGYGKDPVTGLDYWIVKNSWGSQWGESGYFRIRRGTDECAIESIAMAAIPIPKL

[4] = target: Cathepsin Z (Rattus norvegicus) (UniProt Q9R1T3); assay: Binding affinity to cathepsin Z in crude rat liver homogenates using [125I]DCG-04 based competition protein labeling up to 50 uM by SDS-PAGE method; assay type: tissue-based; method in brief: as §1
Cathepsin Z = Cathepsin Z (Rattus norvegicus, UniProt Q9R1T3); assay: Binding affinity to cathepsin Z in crude rat liver homogenates using [125I]DCG-04 based competition protein labeling by SDS-PAGE method; assay type: tissue-based; method in brief: as §1
Cathepsin B = Cathepsin B (Rattus norvegicus, UniProt P00787); assay: Binding affinity to cathepsin B in crude rat liver homogenates using [125I]DCG-04 based competition protein labeling by SDS-PAGE method; assay type: tissue-based; method in brief: as §1
Pro-cathepsin H = target: T4, Pro-cathepsin H (Rattus norvegicus, UniProt P00786); assay: Binding affinity to cathepsin H in crude rat liver homogenates using [125I]DCG-04 based competition protein labeling by SDS-PAGE method; assay type: tissue-based; method in brief: as §1
T4 sequence (P00786 whole entry): T2 sequence (whole entry)

Dipeptidyl peptidase 1 = target: T5, Dipeptidyl peptidase 1 (Rattus norvegicus, UniProt P80067); assay: Binding affinity to cathepsin C in crude rat liver homogenates using [125I]DCG-04 based competition protein labeling by SDS-PAGE method; assay type: tissue-based; method in brief: as §1
T5 sequence (P80067 whole entry): T3 sequence (whole entry)

Cathepsin J = target: T6, Cathepsin J (Rattus norvegicus, UniProt Q63088); assay: Binding affinity to cathepsin J in crude rat liver homogenates using [125I]DCG-04 based competition protein labeling by SDS-PAGE method; assay type: tissue-based; method in brief: as §1
T6 sequence (Q63088 whole entry): T1 sequence (whole entry)

[5] = target: Cathepsin B (Rattus norvegicus) (UniProt P00787); assay: Binding affinity to cathepsin B in crude rat liver homogenates using [125I]DCG-04 based competition protein labeling up to 50 uM by SDS-PAGE method; assay type: tissue-based; method in brief: as §1
[6] = target: T7, Procathepsin L (Rattus norvegicus) (UniProt P07154); assay: Binding affinity to cathepsin L in crude rat liver homogenates assessed as protein labeling; assay type: tissue-based; conditions: tested as the 125I-labelled form
T7 sequence (whole entry): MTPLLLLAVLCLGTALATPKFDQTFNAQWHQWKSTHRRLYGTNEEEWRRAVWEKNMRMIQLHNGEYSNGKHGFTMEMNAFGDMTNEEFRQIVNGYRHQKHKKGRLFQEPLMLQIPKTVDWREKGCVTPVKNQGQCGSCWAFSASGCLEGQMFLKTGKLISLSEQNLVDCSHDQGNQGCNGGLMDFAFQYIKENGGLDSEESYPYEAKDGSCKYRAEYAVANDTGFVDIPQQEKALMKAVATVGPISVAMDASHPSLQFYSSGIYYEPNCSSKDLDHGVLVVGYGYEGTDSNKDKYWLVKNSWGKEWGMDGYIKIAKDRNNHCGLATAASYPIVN

[7] = target: Lys-gingipain (Porphyromonas gingivalis (strain ATCC 33277 / DSM 20709 / JCM 12257)) (UniProt B2RLK2); assay: Binding affinity to Lys-gingipain in total lcrude cell lysates of Porphyromonas gingivalis assessed as protein lebeling; conditions: tested as the 125I-labelled form
[8] = target: Arg-gingipain-1 proteinase (Porphyromonas gingivalis) (UniProt Q51816); assay: Binding affinity to Arg-gingipain in total lcrude cell lysates of Porphyromonas gingivalis assessed as protein lebeling; conditions: tested as the 125I-labelled form

inhibition [4]	IC50 (Cathepsin B) [µM]	IC50 (Pro-cathepsin H) [µM]	IC50 (Dipeptidyl peptidase 1) [µM]	IC50 (Cathepsin J) [µM]	SMILES	also measured
inactive	–	–	–	–	Cc1cccc(C)c1C(=O)OCC(=O)[C@H](CCCNC(=N)N)NC(=O)[C@H](Cc1ccccc1)NC(=O)OCc1ccccc1	inhibition [1]: inactive; inhibition [2]: inactive; inhibition [3]: inactive
–	0.22	7.9	6.4	6.4	CC(=O)N[C@@H](Cc1ccc(O)cc1)C(=O)N[C@@H](Cc1ccccc1)C(=O)NCC(=O)COC(=O)c1c(C)cccc1C	IC50 (Cathepsin Z): 39 µM
inactive	–	–	–	–	COc1ccc(C(=O)OCC(=O)CNC(=O)[C@H](Cc2ccccc2)NC(=O)OCc2ccccc2)cc1	inhibition [1]: inactive; inhibition [2]: inactive; inhibition [3]: inactive; inhibition [5]: inactive
–	–	–	–	–	CC(=O)N[C@@H](CCCCNC(=O)CCCCC1SC[C@H]2NC(=O)N[C@@H]12)C(=O)N[C@@H](Cc1ccc(O)c(I)c1)C(=O)NCCCCCC(=O)NCC(=O)COC(=O)c1c(C)cccc1C (stereo partly specified)	Activity [6]: Active
inactive	0.12	–	–	–	Cc1cccc(C)c1C(=O)OCC(=O)CNC(=O)[C@H](Cc1ccccc1)NC(=O)OCc1ccccc1	inhibition [1]: inactive; inhibition [2]: inactive; inhibition [3]: inactive
–	0.015	–	–	–	Cc1cccc(C)c1C(=O)OCC(=O)[C@H](CCCN=C(N)N)NC(=O)[C@H](Cc1ccccc1)NC(=O)OCc1ccccc1	–
–	–	–	–	–	CC(=O)N[C@@H](CCCCNC(=O)CCCCC1SC[C@H]2NC(=O)N[C@@H]12)C(=O)N[C@@H](Cc1ccc(O)c(I)c1)C(=O)NCCCCCC(=O)N[C@@H](CCCNC(=N)N)C(=O)COC(=O)c1c(C)cccc1C (stereo partly specified)	Activity [7]: Active; Activity [8]: Active
inactive	0.92	7.9	49	49	Cc1cccc(C)c1C(=O)OCC(=O)CNC(=O)[C@H](CC(C)C)NC(=O)OCc1ccccc1	–
–	1.2	6.6	8.3	8.3	COc1ccc(C(=O)ONC(=O)CNC(=O)[C@H](Cc2ccccc2)NC(=O)OCc2ccccc2)cc1	IC50 (Cathepsin Z): 1.5 µM
–	–	–	–	–	CC(=O)N[C@@H](CCCCNC(=O)CCCCC1SC[C@H]2NC(=O)N[C@@H]12)C(=O)N[C@@H](Cc1ccc(O)c(I)c1)C(=O)NCCCCCC(=O)N[C@@H](CCCCN)C(=O)COC(=O)c1c(C)cccc1C (stereo partly specified)	Activity [7]: Active; Activity [8]: Active
–	–	–	–	–	CC(=O)N[C@@H](CCCCNC(=O)CCCCC1SC[C@H]2NC(=O)N[C@@H]12)C(=O)N[C@@H](Cc1ccc(O)c(I)c1)C(=O)NCCCCCC(=O)N[C@@H](CC(C)C)C(=O)COC(=O)c1c(C)cccc1C (stereo partly specified)	Activity [6]: Active
–	0.0073	12	3.6	3.6	CC(=O)N[C@@H](Cc1ccc(O)cc1)C(=O)N[C@@H](Cc1ccccc1)C(=O)N[C@@H](CCCNC(=N)N)C(=O)COC(=O)c1c(C)cccc1C	IC50 (Cathepsin Z): 4.7 µM
